Activity calls are given as the source filed them. No cut-off for these calls is given here.
Key:
[1] = tested on: Vero; assay: Cytotoxicity against African green monkey Vero cells assessed as reduction in cell viability incubated for 48 hrs by MTT assay; type: cell-based; settings: Chlorocebus sabaeus
Method in brief: (§1)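 MTT assay on MCF-7 breast cancer cells and noncancerous Vero cells, with tamoxifen as positive control. One MCF-7 arm was pretreated with the NQO1 inhibitor dicoumarol. IC50 values are from three experiments. Cytotoxicity index is the IC50 of the prodrug in Vero cells relative to the parent cucurbitacin B IC50 in Vero cells.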

[2] = tested on: MCF7; assay: Cytotoxicity against human MCF7 cells assessed as reduction in cell viability incubated for 48 hrs by MTT assay; type: functional, cell-based; settings: for IC50: MCF7, 48 h; method in brief: as §1
[3] = molecular target: T1, NAD(P)H dehydrogenase [quinone] 1 (Homo sapiens, UniProt P15559); assay: Prodrug activation in human MCF7 cells assessed as NQO1-mediated cucurbitacin B formation by ESI-TOFMS analysis; type: cell-based
[4] = tested on: 4T1; assay: Antitumor activity against mouse 4T1 cells implanted in BALB/c mouse assessed as tumor growth inhibition at 5 mg/kg/day, ip for 2 weeks measured daily during compound dosing by digital caliper method relative to control; type: functional; settings: 4T1, ip, 336 h, read-out: TGI
[5] = Drug uptake in human MCF7 cell lysate at 25 uM incubated for 24 hrs by HPLC analysis; type: ADME, subcellular; settings: mcf7, 24 h
Method in brief: (§2)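 MCF-7 cells were exposed to 25 μM prodrug for 24 h, then lysed. Prodrug concentrations in culture medium and in cell lysate were measured by HPLC against a calibration curve.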

[6] = Toxicity in BALB/c mouse implanted with mouse 4T1 cells assessed as body weight at 10 mg/kg/day, ip for 2 weeks measured daily during compound dosing (reference value: -1.48 %); type: organism-based; settings: in vivo, 336 h
[7] = molecular target: T1, NAD(P)H dehydrogenase [quinone] 1; assay: Prodrug activation in human MCF7 cells assessed as NQO1-mediated (R)-6-hydroxy-6-((2S,8S,9R,10R,13R,14S,16R,17R)-16-hydroxy-4,4,9,13,14-pentamethyl-2-(methyl(3-(methylamino)propyl)carbamoyloxy)-3,11-dioxo 2,3,4,7,8,9,10,11,12,13,14,15,16,17-tetradecahydro-1H-cyclopenta[a]phenanthren-17-yl)-2-methyl-5-oxohept-3-en-2-yl acetate formation by ESI-TOFMS analysis; type: cell-based
[8] = molecular target: T1, NAD(P)H dehydrogenase [quinone] 1; assay: Prodrug activation in human MCF7 cells assessed as NQO1-mediated (R)-6-hydroxy-6-((2S,8S,9R,10R,13R,14S,16R,17R)-16-hydroxy-4,4,9,13,14-pentamethyl-2-(methyl(3-(methylamino)propyl)carbamoyloxy)-3,11-dioxo 2,3,4,7,8,9,10,11,12,13,14,15,16,17-tetradecahydro-1H-cyclopenta[a]phenanthren-17-yl)-2-methyl-5-oxohept-3-en-2-yl acetate formation at 25 uM incubated for 24 hrs by HRMS analysis; type: cell-based; settings: mcf7, 24 h
[9] = Drug uptake in human MCF7 cells assessed as compound remaining in culture medium at 25 uM incubated for 24 hrs by HPLC analysis; type: ADME, cell-based; settings: mcf7, 24 h; method in brief: as §2
[10] = tested on: 4T1; assay: Antitumor activity against mouse 4T1 cells xenografted in BALB/c mouse assessed as tumor weight at 3 to 10 mg/kg/day, ip for 2 weeks (reference value: 500 to 700 mg); type: functional
[11] = molecular target: T1, NAD(P)H dehydrogenase [quinone] 1; assay: Prodrug activation in human MCF7 cells assessed as NQO1-mediated CuB release at 25 uM incubated for 24 hrs by HRMS analysis; type: cell-based; settings: mcf7, 24 h
[12] = molecular target: T1, NAD(P)H dehydrogenase [quinone] 1; assay: Prodrug activation in human MCF7 cells assessed as appearance of extended m/z range to 1000 at 25 uM measured after 24 hrs by HRMS analysis; type: cell-based; settings: mcf7, 24 h
[13] = tested on: 4T1; assay: Antitumor activity against mouse 4T1 cells implanted in BALB/c mouse assessed as tumor growth inhibition at 3 to 10 mg/kg/day, ip for 2 weeks measured daily during compound dosing by digital caliper method; type: functional, organism-based
[14] = molecular target: T1, NAD(P)H dehydrogenase [quinone] 1; assay: Prodrug activation in human MCF7 cell lysate assessed as NQO1-mediated 1,3-dimethyltetrahydropyrimidin-2(1H)-one formation at 25 uM incubated for 24 hrs by HPLC analysis; type: subcellular; settings: mcf7, 24 h
[15] = Cytotoxicity index, ratio of compound IC50 to cucurbitacin B IC50 for cytotoxicity against African green monkey Vero cells by MTT assay; type: cell-based; settings: chlorocebus sabaeus, read-out: Ratio IC50; method in brief: as §1
[16] = tested on: MCF7; assay: Cytotoxicity against human MCF7 cells assessed as reduction in cell viability incubated for 48 hrs in presence of NQO1 inhibitor dicoumarol by MTT assay; type: functional, cell-based; settings: MCF7, 48 h; method in brief: as §1
[17] = molecular target: T1, NAD(P)H dehydrogenase [quinone] 1; assay: Prodrug activation in human MCF7 cells assessed as NQO1-mediated (R)-6-hydroxy-6-((2S,8S,9R,10R,13R,14S,16R,17R)-16-hydroxy-4,4,9,13,14-pentamethyl-2-(methyl(3-(methylamino)propyl)carbamoyloxy)-3,11-dioxo 2,3,4,7,8,9,10,11,12,13,14,15,16,17-tetradecahydro-1H-cyclopenta[a]phenanthren-17-yl)-2-methyl-5-oxohept-3-en-2-yl acetate metabolite formation at 25 uM incubated for 24 hrs by HPLC analysis; type: ADME, cell-based; settings: mcf7, 24 h
[18] = Toxicity in BALB/c mouse implanted with mouse 4T1 cells assessed as body weight at 3 mg/kg/day, ip for 2 weeks measured daily during compound dosing (reference value: -1.48 %); type: organism-based; settings: in vivo, 336 h
[19] = molecular target: T1, NAD(P)H dehydrogenase [quinone] 1; assay: Prodrug activation in human MCF7 cells assessed as NQO1-mediated CuB release in cell lysate at 25 uM incubated for 24 hrs by HPLC analysis; type: subcellular; settings: mcf7, 24 h
[20] = Toxicity in BALB/c mouse implanted with mouse 4T1 cells assessed as body weight at 5 mg/kg/day, ip for 2 weeks measured during compound dosing (reference value: -1.48 %); type: organism-based; settings: in vivo, 336 h
[21] = Stability of the compound in DMEM medium with 10% FBS incubated for 72 hrs by HPLC analysis
Method in brief: (§3)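 Prodrugs were held in DMEM with 10% FBS for up to 72 h. The fraction of intact compound remaining over time was followed by HPLC.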

[22] = Stability of the compound in DMEM medium with 10% FBS assessed as compound remaining incubated for 24 hrs by HPLC analysis; method in brief: as §3
[23] = molecular target: T1, NAD(P)H dehydrogenase [quinone] 1; assay: Prodrug activation in human MCF7 cells assessed as NQO1-mediated 6-hydroxy-4,4,5,7,8-pentamethylchroman-2-one formation at 25 uM incubated for 24 hrs by HRMS analysis; type: cell-based; settings: mcf7, 24 h
[24] = Prodrug activation in human MCF7 cell cultured in DMEM medium with 10% FBS at 25 uM incubated for 24 hrs by HPLC analysis; type: cell-based; settings: mcf7, 24 h
[25] = molecular target: T1, NAD(P)H dehydrogenase [quinone] 1; assay: Prodrug activation in human MCF7 cells assessed as NQO1-mediated ((R)-6-((2S,8S,9R,10R,13R,14S,16R,17R)-2-(3-aminopropylcarbamoyloxy)-16-hydroxy-4,4,9,13,14-pentamethyl-3,11-dioxo-2,3,4,7,8,9,10,11,12,13,14,15,16,17-tetradecahydro-1H-cyclopenta[a]phenanthren-17-yl)-6-hydroxy-2-methyl-5-oxohept-3-en-2-yl acetate metabolite formation at 25 uM incubated for 24 hrs by HPLC analysis; type: ADME, cell-based; settings: mcf7, 24 h
[26] = molecular target: T1, NAD(P)H dehydrogenase [quinone] 1; assay: Prodrug activation in human MCF7 cells assessed as NQO1-mediated ((R)-6-((2S,8S,9R,10R,13R,14S,16R,17R)-2-(3-aminopropylcarbamoyloxy)-16-hydroxy-4,4,9,13,14-pentamethyl-3,11-dioxo-2,3,4,7,8,9,10,11,12,13,14,15,16,17-tetradecahydro-1H-cyclopenta[a]phenanthren-17-yl)-6-hydroxy-2-methyl-5-oxohept-3-en-2-yl acetate formation at 25 uM incubated for 24 hrs by HRMS analysis; type: cell-based; settings: mcf7, 24 h
[27] = molecular target: T1, NAD(P)H dehydrogenase [quinone] 1; assay: Prodrug activation in human MCF7 cells assessed as NQO1-mediated ((R)-6-((2S,8S,9R,10R,13R,14S,16R,17R)-2-(3-aminopropylcarbamoyloxy)-16-hydroxy-4,4,9,13,14-pentamethyl-3,11-dioxo-2,3,4,7,8,9,10,11,12,13,14,15,16,17-tetradecahydro-1H-cyclopenta[a]phenanthren-17-yl)-6-hydroxy-2-methyl-5-oxohept-3-en-2-yl acetate formation by ESI-TOFMS analysis; type: cell-based
[28] = molecular target: T1, NAD(P)H dehydrogenase [quinone] 1; assay: Prodrug activation in human MCF7 cell lysate assessed as NQO1-mediated tetrahydropyrimidin-2(1H)-one formation at 25 uM incubated for 24 hrs by HPLC analysis; type: subcellular; settings: mcf7, 24 h
[29] = Toxicity in BALB/c mouse implanted with mouse 4T1 cells assessed as death at 3 mg/kg/day, ip measured after 1 day; type: organism-based; settings: in vivo, 24 h
Method in brief: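 BALB/c mice carrying 4T1 breast cancer cell tumours received the test agent once a day, dosed in mg/kg/d. An untreated control group ran alongside. Tumour volume and body weight were followed over the treatment period, survival was recorded after dosing began, and tumours were excised and weighed after sacrifice.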

T1 sequence (P15559 whole entry): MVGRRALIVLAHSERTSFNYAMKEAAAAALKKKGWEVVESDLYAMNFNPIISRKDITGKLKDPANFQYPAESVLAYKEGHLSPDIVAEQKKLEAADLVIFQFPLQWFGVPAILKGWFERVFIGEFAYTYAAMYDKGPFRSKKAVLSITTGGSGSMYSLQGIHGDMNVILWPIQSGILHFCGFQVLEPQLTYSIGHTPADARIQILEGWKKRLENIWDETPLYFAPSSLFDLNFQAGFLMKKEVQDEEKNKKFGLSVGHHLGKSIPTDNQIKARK

| SMILES | IC50 [1] [µM] | inhibition [2] | Activity [1] | Drug metabolism [3] | Drug uptake [5] | Drug metabolism [11] | Drug metabolism [12] | IC50 [2] [µM] | selectivity ratio [15] | IC50 [16] [µM] | Drug metabolism [19] | Stability [21] | Stability [22] [%] | Drug metabolism [23] | also measured |
| --- | --- | --- | --- | --- | --- | --- | --- | --- | --- | --- | --- | --- | --- | --- | --- |
| Cc1c2ccncc2c(C)c2c1[nH]c1ccccc12 [ELLIPTECINE] | 4.06 | – | – | – | – | – | – | – | – | – | – | – | – | – | – |
| Cc1c(C)c2c(c(C)c1O)C(C)(C)CC(=O)O2 | – | inactive | Non-Toxic | – | – | – | – | – | – | – | – | – | – | – | – |
| CC(=O)OC(C)(C)/C=C/C(=O)[C@](C)(O)[C@H]1[C@H](O)C[C@@]2(C)[C@@H]3CC=C4[C@@H](C[C@H](OC(=O)N(C)CCCN(C)C(=O)CC(C)(C)C5=C(C)C(=O)C(C)=C(C)C5=O)C(=O)C4(C)C)[C@]3(C)C(=O)C[C@]12C | 12.4 | – | – | Metabolite_Detected | Not Active | Metabolite_Detected | Metabolite_Notdetected | 18.1 | 310 | > 100 | Metabolite_Detected | Stable | > 90 | Metabolite_Detected | inhibition in vivo at 5 mg/kg/day [4]: 53.8%; Activity [6]: -2.49%; Drug metabolism [7]: Metabolite_Detected; Drug metabolism [8]: Metabolite_Detected; Drug uptake [9]: 8.39 µM; Activity [10]: <400 mg; TGI [13]: Active; Drug metabolism [14]: Metabolite_Notdetected; Drug metabolism [17]: Metabolite_Detected; Activity [18]: 6.46%; Activity [20]: 5.27% |
| O=C1NCCCN1 | – | inactive | Non-Toxic | – | – | – | – | – | – | – | – | – | – | – | – |
| CC(=O)OC(C)(C)/C=C/C(=O)[C@](C)(O)[C@H]1[C@H](O)C[C@@]2(C)[C@@H]3CC=C4[C@@H](C[C@H](OC(=O)NCCCNC(=O)CC(C)(C)C5=C(C)C(=O)C(C)=C(C)C5=O)C(=O)C4(C)C)[C@]3(C)C(=O)C[C@]12C | 1.87 | – | – | Metabolite_Detected | Not Active | Metabolite_Detected | Metabolite_Notdetected | 15.4 | 46.8 | > 100 | Metabolite_Detected | Stable | > 90 | Metabolite_Detected | Drug metabolism [24]: Metabolite_Detected; Drug metabolism [25]: Metabolite_Detected; Drug metabolism [26]: Metabolite_Detected; Drug metabolism [27]: Metabolite_Detected; Drug metabolism [28]: Metabolite_Notdetected |
| CC(=O)OC(C)(C)/C=C/C(=O)[C@](C)(O)[C@H]1[C@H](O)C[C@@]2(C)[C@@H]3CC=C4[C@@H](C[C@H](O)C(=O)C4(C)C)[C@]3(C)C(=O)C[C@]12C | 0.04 | – | – | – | – | – | – | 12 | – | 9.72 | – | – | – | – | Activity [29]: Toxic |
| CN1CCCN(C)C1=O | – | inactive | Non-Toxic | – | – | – | – | – | – | – | – | – | – | – | – |
| CC(=O)OC(C)(C)/C=C/C(=O)[C@](C)(O)[C@H]1[C@H](O)C[C@@]2(C)[C@@H]3CC=C4[C@@H](C[C@H](OC(=O)CC(C)(C)C5=C(C)C(=O)C(C)=C(C)C5=O)C(=O)C4(C)C)[C@]3(C)C(=O)C[C@]12C | 0.07 | – | – | Metabolite_Detected | Not Active | Metabolite_Detected | Metabolite_Notdetected | 16.6 | 1.75 | > 100 | Metabolite_Detected | Stable | > 90 | Metabolite_Detected | Drug uptake [9]: 6.21 µM |
| CC/C(=C(\c1ccccc1)c1ccc(OCCN(C)C)cc1)c1ccccc1 [TAMOXIFEN] | – | – | – | – | – | – | – | – | – | – | – | – | – | – | inhibition in vivo at 5 mg/kg/day [4]: 55%; Activity [20]: 4.99% |
